We go through 7 compounds from article PMC8792322 (European journal of medicinal chemistry, 2021).

Some results are limits rather than exact numbers.

In one data set the target is PI3Kδ (Homo sapiens, UniProt O00329). Kind of data set: PI3Kδ lipid kinase inhibition, Adapta TR-FRET assay. The class given is biochemical. The conditions noted are these: in comparison to ZSTK474. In general terms: Time-resolved FRET reads energy transfer from a long-lived donor to a nearby acceptor.
A further data set concerns the target PI3Kβ (Homo sapiens, UniProt P42338). Briefly: PI3Kβ lipid kinase inhibition, Adapta TR-FRET assay. The class given is biochemical. As to conditions: in comparison to ZSTK474.
For data set [1], the system named is PI3Kα, PI3Kβ, PI3Kγ, PI3Kδ. The conditions noted are these: compared to ZSTK474; cited from earlier work.
The target in the next data set is PI3Kγ (Homo sapiens, UniProt P48736). Kind of data set: PI3Kγ lipid kinase inhibition, Adapta TR-FRET assay. It counts as biochemical. As to conditions: in comparison to ZSTK474.
The next data set relates to JAK2V617F MF mouse model. Briefly: Therapy study in JAK2V617F myelofibrosis mouse model. It counts as in vivo. As to conditions: 325 mg/kg daily p.o., 4 days. Summed up: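 JAK2V617F fl/− × Mx1-Cre donor bone marrow mixed with WT C57BL/6 marrow (1:9, WT:mutant). Five million cells transplanted into lethally irradiated C57BL/6 females, with polyI:C given twice 2 weeks after transplant. Spleen volume by 7T MRI (2D multi-slice FLASH, TR/TE 600/8 ms, 40 slices of 0.4 mm) at days 0 and 4, summing pixel areas × slice thickness. Spleens weighed after 5 days of treatment. n=5 vehicle, n=4 treated; mean ± s.d.; Welch's t-test.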

Data set [2] is described as follows: In vivo tissue levels and metabolic profile by LC-MS/MS. More on the design: species or system mouse. As to conditions: mice, oral 325 mg/kg, approximately 4 h. The procedure, abridged: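 Mice (n=4 per compound) dosed orally at 325 mg/kg; blood, spleen and bone marrow taken about 4 h later. Tissue extracted by shaking or bead homogenisation and spun at 10,000 × g. Analysed by C18 UPLC (0.1% formic acid water/acetonitrile, 0.6 mL/min) with MRM LC-MS/MS. Internal-standard calibration used 1/X weighting over 0.02–160 ng/mL. Synthesized metabolite standards confirmed identities; levels given as ng/g.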

Data set [3] has as its system phosphorylation of ERK1/2 (T202/Y204). Kind of data set: Western blot quantification of pERK1/2 in tumor-derived cell lines. The class given is cell-based. The conditions noted are these: Homo sapiens, 0.5 h, read-out: inhibition of pERK phosphorylation. The procedure, abridged:
(§1)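 A375 and D54 cells (DMEM, 10% FBS) and SET-2 cells (RPMI, 20% FBS) treated 30 min with 10 μM test compound. PDGF 50 ng/ml added for A375 and D54 only. Cells lysed 20 min on ice in RIPA with protease/phosphatase inhibitors, then SDS-PAGE/PVDF blots probed for pAKT S473, pERK1/2 T202/Y204, total AKT and total ERK1/2, with chemiluminescent detection. Background-subtracted phospho densities normalised to total protein, relative to control. Three experiments; mean ± SEM.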
In general terms: Immunoblotting shows a protein as a band on a membrane.

Data set [4] has as its system A375 melanoma, D54 glioblastoma and SET-2 leukemia tumor cell lines. Kind of data set: CellTiter-Fluor cell viability assay. The class given is cell-based. The conditions noted are these: Homo sapiens, 72 h, read-out: anti-proliferative activity IC50. Summed up: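 Human A375, D54 (DMEM or RPMI, 10% FBS) and SET-2 (20% FBS) cells at 37 °C, 5% CO2; 500–1,000 cells/well seeded and left 24 h, then test compound added at 0.1–20 μM final for 72 h. Read by CellTiter-Fluor fluorescence, with a reference PI3K inhibitor as positive control. Three experiments in duplicate wells; IC50 from curve fit, mean ± SEM.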

Data set [5] relates to phosphorylated ERK1/2 and AKT in spleens of JAK2V617F MF mice. Briefly: pAKT and pERK1/2 in spleens of treated MF mice. The class given is in vivo, mouse. As to conditions: 325 mg/kg daily p.o., 5 days, vs vehicle. Summed up:
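JAK2V617F myelofibrosis mice received test compound orally for 5 days, and spleens were taken after sacrifice. For blots, tissue was homogenised in RIPA and 30 μg protein (by BCA) run by SDS-PAGE. Blots were probed for pERK1/2 and pAKT with β-actin as loading control, 2 animals per group. Flow cytometry: isolated cells stained intracellularly with APC anti-pERK1/2 (pT202/pY204) and anti-pAKT (pS473); mean fluorescence intensity reported.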

Data set [6] concerns phosphorylation of AKT (S473). Briefly: Western blot quantification of pAKT in tumor-derived cell lines. It counts as cell-based. The conditions noted are these: Homo sapiens, 0.5 h, read-out: inhibition of pAKT phosphorylation. Summed up: as §1
For data set [7], the system named is PI3Kα, PI3Kβ, PI3Kγ, PI3Kδ. Kind of data set: PI3K isoform inhibition, statements spanning several isoforms. The conditions noted are these: compared to 6b. It counts as biochemical, human. The procedure, abridged:
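Purified human PI3Kα, β, γ and δ enzymes tested in a fluorescence-based Adapta TR-FRET lipid kinase assay, run as a contract service. Inhibitor range 0.1 nM – 10 μM. Data are the average of three experiments, each in duplicate, as mean ± SEM.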

PI3Kβ, sequence (P42338 whole entry): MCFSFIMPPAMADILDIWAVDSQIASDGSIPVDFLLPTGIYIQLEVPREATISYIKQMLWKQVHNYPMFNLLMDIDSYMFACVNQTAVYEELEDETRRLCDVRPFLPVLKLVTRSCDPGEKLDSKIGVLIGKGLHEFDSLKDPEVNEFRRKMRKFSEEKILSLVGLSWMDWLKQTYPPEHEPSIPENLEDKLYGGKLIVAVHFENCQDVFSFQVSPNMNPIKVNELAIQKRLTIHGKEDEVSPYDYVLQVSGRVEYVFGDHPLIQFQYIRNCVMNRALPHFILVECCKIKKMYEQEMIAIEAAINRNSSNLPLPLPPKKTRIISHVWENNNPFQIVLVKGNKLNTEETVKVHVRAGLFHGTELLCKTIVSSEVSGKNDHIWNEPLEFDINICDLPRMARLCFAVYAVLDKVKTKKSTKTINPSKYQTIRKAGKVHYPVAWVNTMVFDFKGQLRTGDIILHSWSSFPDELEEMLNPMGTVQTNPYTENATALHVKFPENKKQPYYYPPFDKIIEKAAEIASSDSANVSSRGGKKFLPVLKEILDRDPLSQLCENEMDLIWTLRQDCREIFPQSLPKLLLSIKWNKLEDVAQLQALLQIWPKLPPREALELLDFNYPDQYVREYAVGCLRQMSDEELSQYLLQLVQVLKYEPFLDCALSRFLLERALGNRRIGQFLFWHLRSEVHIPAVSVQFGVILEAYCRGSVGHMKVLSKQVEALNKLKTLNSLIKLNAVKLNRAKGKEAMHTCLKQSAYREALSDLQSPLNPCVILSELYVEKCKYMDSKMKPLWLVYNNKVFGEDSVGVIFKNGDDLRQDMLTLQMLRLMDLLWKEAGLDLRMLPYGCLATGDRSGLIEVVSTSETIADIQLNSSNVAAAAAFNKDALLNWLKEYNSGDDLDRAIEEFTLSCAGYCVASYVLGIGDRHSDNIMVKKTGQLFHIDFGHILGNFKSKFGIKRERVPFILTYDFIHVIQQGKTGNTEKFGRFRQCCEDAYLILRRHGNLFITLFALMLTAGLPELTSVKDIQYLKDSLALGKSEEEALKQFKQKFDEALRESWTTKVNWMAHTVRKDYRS
PI3Kβ, sequence (P27986 whole entry partner): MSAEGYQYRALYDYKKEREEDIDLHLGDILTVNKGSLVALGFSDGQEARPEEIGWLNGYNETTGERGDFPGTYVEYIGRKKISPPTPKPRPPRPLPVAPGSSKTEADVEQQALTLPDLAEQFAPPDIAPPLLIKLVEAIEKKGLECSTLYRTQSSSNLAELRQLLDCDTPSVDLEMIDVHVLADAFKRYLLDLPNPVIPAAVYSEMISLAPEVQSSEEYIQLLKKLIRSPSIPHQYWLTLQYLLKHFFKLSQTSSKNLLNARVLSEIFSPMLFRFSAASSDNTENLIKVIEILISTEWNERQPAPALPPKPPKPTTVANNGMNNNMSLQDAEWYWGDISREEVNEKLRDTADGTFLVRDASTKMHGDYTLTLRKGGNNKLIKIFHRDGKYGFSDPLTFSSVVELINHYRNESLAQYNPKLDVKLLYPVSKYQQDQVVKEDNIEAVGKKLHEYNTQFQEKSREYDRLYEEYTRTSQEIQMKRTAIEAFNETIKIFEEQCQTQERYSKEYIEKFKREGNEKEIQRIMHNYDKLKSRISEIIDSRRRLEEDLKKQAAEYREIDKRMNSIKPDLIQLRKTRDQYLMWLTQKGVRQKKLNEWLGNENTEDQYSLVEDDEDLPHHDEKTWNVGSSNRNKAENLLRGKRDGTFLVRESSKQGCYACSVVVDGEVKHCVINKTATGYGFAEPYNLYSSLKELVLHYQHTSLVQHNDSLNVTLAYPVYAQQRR
PI3Kδ, sequence (O00329 whole entry): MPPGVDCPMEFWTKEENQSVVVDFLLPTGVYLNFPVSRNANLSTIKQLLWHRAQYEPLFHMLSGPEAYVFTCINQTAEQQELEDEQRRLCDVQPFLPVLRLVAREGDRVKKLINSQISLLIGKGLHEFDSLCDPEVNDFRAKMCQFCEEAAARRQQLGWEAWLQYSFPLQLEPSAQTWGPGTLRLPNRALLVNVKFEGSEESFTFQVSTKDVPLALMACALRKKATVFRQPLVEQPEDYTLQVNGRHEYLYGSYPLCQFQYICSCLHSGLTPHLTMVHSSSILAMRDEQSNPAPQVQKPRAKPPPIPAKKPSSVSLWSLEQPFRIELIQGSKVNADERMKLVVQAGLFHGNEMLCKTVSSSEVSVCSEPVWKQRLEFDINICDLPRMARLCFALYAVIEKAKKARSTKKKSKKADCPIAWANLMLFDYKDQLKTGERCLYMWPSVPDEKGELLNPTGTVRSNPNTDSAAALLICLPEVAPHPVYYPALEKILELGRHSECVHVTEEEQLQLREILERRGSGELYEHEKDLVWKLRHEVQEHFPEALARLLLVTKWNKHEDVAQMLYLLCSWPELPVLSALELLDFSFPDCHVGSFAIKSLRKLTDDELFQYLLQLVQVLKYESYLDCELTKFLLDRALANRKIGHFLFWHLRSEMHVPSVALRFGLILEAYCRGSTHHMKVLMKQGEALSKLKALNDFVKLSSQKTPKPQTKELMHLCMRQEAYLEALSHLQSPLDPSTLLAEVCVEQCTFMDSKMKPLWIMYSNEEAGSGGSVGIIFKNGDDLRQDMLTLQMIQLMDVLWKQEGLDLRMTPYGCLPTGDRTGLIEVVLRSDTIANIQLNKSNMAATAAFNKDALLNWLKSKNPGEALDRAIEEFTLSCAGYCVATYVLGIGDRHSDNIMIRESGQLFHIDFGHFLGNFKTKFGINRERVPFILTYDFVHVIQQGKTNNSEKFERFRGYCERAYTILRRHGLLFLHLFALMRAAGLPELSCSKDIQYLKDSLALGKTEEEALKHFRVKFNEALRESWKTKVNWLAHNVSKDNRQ
PI3Kδ, sequence (P27986 whole entry partner): as the sequence (P27986 whole entry partner) above
PI3Kγ, sequence (P48736 whole entry): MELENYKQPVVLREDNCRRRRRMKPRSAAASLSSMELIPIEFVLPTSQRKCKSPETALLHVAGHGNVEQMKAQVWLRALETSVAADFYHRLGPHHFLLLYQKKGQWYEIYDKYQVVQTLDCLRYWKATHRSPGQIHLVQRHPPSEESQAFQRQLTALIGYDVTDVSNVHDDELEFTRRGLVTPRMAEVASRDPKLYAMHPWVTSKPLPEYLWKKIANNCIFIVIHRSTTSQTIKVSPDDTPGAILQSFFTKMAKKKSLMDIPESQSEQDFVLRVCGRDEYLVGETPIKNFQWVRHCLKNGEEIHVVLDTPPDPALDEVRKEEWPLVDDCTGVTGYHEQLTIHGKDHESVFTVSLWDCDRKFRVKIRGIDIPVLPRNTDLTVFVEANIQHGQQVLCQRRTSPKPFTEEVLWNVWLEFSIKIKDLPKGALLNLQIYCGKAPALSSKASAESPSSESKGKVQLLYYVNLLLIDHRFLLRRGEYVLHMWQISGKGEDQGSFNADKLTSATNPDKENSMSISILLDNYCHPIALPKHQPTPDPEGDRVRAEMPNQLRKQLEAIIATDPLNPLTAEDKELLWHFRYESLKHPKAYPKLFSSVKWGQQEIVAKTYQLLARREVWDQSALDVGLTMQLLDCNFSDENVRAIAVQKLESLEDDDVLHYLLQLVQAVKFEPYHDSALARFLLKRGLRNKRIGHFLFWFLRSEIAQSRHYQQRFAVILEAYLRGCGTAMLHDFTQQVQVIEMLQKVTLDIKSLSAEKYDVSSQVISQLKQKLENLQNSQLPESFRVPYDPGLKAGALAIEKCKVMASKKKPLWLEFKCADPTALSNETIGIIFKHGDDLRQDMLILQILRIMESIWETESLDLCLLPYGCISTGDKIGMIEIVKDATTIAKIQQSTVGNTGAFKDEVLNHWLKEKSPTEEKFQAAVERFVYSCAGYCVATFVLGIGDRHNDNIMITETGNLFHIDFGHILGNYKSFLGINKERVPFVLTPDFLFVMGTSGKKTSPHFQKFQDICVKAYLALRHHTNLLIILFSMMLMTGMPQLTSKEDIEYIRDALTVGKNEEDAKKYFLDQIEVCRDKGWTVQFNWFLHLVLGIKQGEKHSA

For the compound `OCCN(CCO)c1nc(N2CCOCC2)nc(-n2c(C(F)F)nc3ccccc32)n1` [Compound 6b, 2,2’-((4-(2-(difluoromethyl)-1H-benzo[d]imidazol-1-yl)-6-morpholino-1,3,5-triazin-2-yl)azanediyl)bis(ethan-1-ol)], the “fold decrease in PI3Kδ inhibition” value on PI3Kδ is on record as 2.5 fold. On PI3Kβ, the “fold decrease in PI3Kβ inhibition” value came out at 5 fold.

As to `FC(F)c1nc2ccccc2n1-c1nc(N2CCNCC2)nc(N2CCOCC2)n1` [Compound 2a], in data set [1], the “fold reduction in PI3Kα and PI3Kδ inhibition” value is 36 fold; the “fold reduction in PI3Kβ and PI3Kγ inhibition” value is reported as more than 70 fold.

As for `OCCNc1nc(N2CCOCC2)nc(-n2c(C(F)F)nc3ccccc32)n1` [Compound 6a, 2-((4-(2-(difluoromethyl)-1H-benzo[d]imidazol-1-yl)-6-morpholino-1,3,5-triazin-2-yl)amino)ethan-1-ol], the “fold decrease in PI3Kδ inhibition” value on PI3Kδ turned out to be 2.5 fold. The “fold decrease in PI3Kβ inhibition” value at PI3Kβ came out at 5 fold. For the same compound, the “fold lowered potency towards PI3Kγ” value on PI3Kγ is on record as 2.5 fold.

One may read the inhibition as the share of the control response that was lost under treatment. The IC50 is the concentration at which inhibition is half-maximal. As for `O=C(NOCCOCCOCCOCCNc1nc(N2CCOCC2)nc(-n2c(C(F)F)nc3ccccc32)n1)c1ccc(F)c(F)c1Nc1ccc(I)cc1F` [Compound 6r, N-(2-(2-(2-(2-((4-(2-(difluoromethyl)-1H-benzo[d]imidazol-1-yl)-6-morpholino-1,3,5-triazin-2-yl)amino)ethoxy)ethoxy)ethoxy)ethoxy)-3,4-difluoro-2-((2-fluoro-4-iodophenyl)amino)benzamide], the “spleen volume by MRI compared with vehicle” value in the data set on JAK2V617F MF mouse model is recorded as “significantly reduced”. Besides, the “in vivo metabolites identified” value in data set [2] is “MV-187 (6a) and PD0316684 and MV4–6”. Moreover, the inhibition at 10 µM in data set [3] is 66 to 85%; in data set [6], 22 to 29%. Moreover, the IC50 in data set [4] fell in the range of 10.7 to 17.3 µM. Further, the “phosphorylated ERK1/2 and AKT levels in spleen” value in data set [5] is on record as “significantly reduced”.

Regarding `COCCNc1nc(N2CCOCC2)nc(-n2c(C(F)F)nc3ccccc32)n1` [Compound 6c, 4-(2-(difluoromethyl)-1H-benzo[d]imidazol-1-yl)-N-(2-methoxyethyl)-6-morpholino-1,3,5-triazin-2-amine], at PI3Kβ, the “fold decrease in PI3Kβ inhibition” value is on record as 14 fold.

In the case of `COCCN(CCO)c1nc(N2CCOCC2)nc(-n2c(C(F)F)nc3ccccc32)n1` [Compound 6d, 2-((4-(2-(difluoromethyl)-1H-benzo[d]imidazol-1-yl)-6-morpholino-1,3,5-triazin-2-yl)(2-methoxyethyl)amino)ethan-1-ol], the “fold lower potency towards PI3Kβ and PI3Kγ” value in data set [7] amounted to 2 fold.

With `O=C(NOCCOCCOCCOCCN(CCO)c1nc(N2CCOCC2)nc(-n2c(C(F)F)nc3ccccc32)n1)c1ccc(F)c(F)c1Nc1ccc(I)cc1F` [Compound 6s, N-((3-(4-(2-(difluoromethyl)-1H-benzo[d]imidazol-1-yl)-6-morpholino-1,3,5-triazin-2-yl)-1-hydroxy-6,9,12-trioxa-3-azatetradecan-14-yl)oxy)-3,4-difluoro-2-((2-fluoro-4-iodophenyl)amino)benzamide], the “spleen volume by MRI compared with vehicle” value with JAK2V617F MF mouse model was “significantly reduced”. Further, the “in vivo metabolites identified” value in data set [2] is “MV5–46 (6o), which is then further metabolized to MV5–32 (6b) and MV4–187 (6a)”. The inhibition at 10 µM lay within 87 to 96% in data set [3] and 55 to 71% in data set [6]. Further, in data set [4], the IC50 fell in the range of 7 to 9.9 µM. The “phosphorylated ERK1/2 and AKT levels in spleen” value in [5] is reported as “significantly reduced”.
